Columns and labels:
[1] = Selectivity index, ratio of CC50 for human MRC-5 SV2 cells to IC50 for antitrypanosomal activity against nifurtimox-sensitive Trypanosoma cruzi Tulahuen CL2 infected in human MRC-5 SV2 cells; type: toxicity, cell-based; details: read-out: Ratio CC50/IC50
In short: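 Ratio of MRC-5SV2 CC50 (3-day resazurin assay) to IC50 against T. cruzi amastigotes in MRC-5SV2 cells (7-day CPRG assay).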

Leishmania infantum = assay: Antileishmanial activity against amastigote form of Leishmania infantum MHOM/MA(BE)/67 infected in Swiss mouse peritoneal macrophages assessed as reduction in parasite growth treated at 2 hrs post-infection and measured after 5 days by Giemsa staining based microscopic analysis; type: functional, organism-based; details: MHOM/MA(BE)/67, Peritoneal macrophage
In short: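 Swiss mouse peritoneal macrophages, harvested after 2-day potato-starch stimulation, infected 48 h after plating; compounds added 2 h post-infection.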

CYP450 [2] = assay: Metabolic stability of the compound in mouse liver microsomes S9 fraction assessed as CYP450-mediated metabolism by measuring parent compound remaining at 5 uM measured after 15 mins in presence of NADPH by UPLC-MS analysis; type: ADME, subcellular; details: read-out: Stabilty
In short: (§1)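 Compound at 5 μM with 0.5 mg/mL male mouse or pooled human liver microsomes in potassium phosphate buffer; reaction started with 1 mM NADPH. Samples taken at 0, 15, 30 and 60 min and quenched in cold acetonitrile with internal standard. Parent remaining quantified by UPLC-MS/MS in MRM mode and given as % of the 0 min value.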

CYP450 [3] = assay: Metabolic stability of the compound in mouse liver microsomes S9 fraction assessed as CYP450-mediated metabolism by measuring parent compound remaining at 5 uM measured after 60 mins in presence of NADPH by UPLC-MS analysis; type: ADME, subcellular; details: read-out: Stabilty; in short: as §1
CYP450 [4] = target: CYP450 (Homo sapiens, UniProt P04798+P05177+P05181+P08684+P10632+P10635+P11509+P11712+P13584+P20813+P20815+P20853+P24462+P24903+P33260+P33261+P51589+P78329+P98187+Q02928+Q08477+Q16678+Q16696+Q5TCH4+Q6VVX0+Q7Z449+Q8TAV3+Q96SQ9+Q9HB55); assay: Metabolic stability of the compound in human liver microsomes S9 fraction assessed as CYP450-mediated metabolism by measuring parent compound remaining at 5 uM measured after 15 mins in presence of NADPH by UPLC-MS analysis; type: ADME, subcellular; details: read-out: Stabilty; in short: as §1
UGT [5] = assay: Metabolic stability of the compound in mouse liver microsomes S9 fraction assessed as UGT-mediated metabolism by measuring parent compound remaining at 5 uM measured after 15 mins in presence of UDPGA by UPLC-MS analysis; type: ADME, subcellular; details: read-out: Stabilty
In short: (§2)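 Compound at 5 μM with 0.5 mg/mL male mouse or pooled human liver microsomes; reaction started with 2 mM UDPGA. Sampled at 0, 15, 30 and 60 min and quenched in cold acetonitrile with internal standard. Parent remaining measured by UPLC-MS/MS (MRM) as % of the 0 min value.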

UGT [6] = target: T1, UGT (Homo sapiens, UniProt O60656+O75310+O75795+P06133+P0DTE4+P0DTE5+P16662+P19224+P22309+P22310+P35503+P35504+P36537+P54855+Q6UWM9+Q9BY64+Q9HAW7+Q9HAW8+Q9HAW9); assay: Metabolic stability of the compound in human liver microsomes S9 fraction assessed as UGT-mediated metabolism by measuring parent compound remaining at 5 uM measured after 15 mins in presence of UDPGA by UPLC-MS analysis; type: ADME, subcellular; details: read-out: Stabilty; in short: as §2
UGT [7] = target: T1, UGT; assay: Metabolic stability of the compound in human liver microsomes S9 fraction assessed as UGT-mediated metabolism by measuring parent compound remaining at 5 uM measured after 30 mins in presence of UDPGA by UPLC-MS analysis; type: ADME, subcellular; details: read-out: Stabilty; in short: as §2
UGT [8] = target: T1, UGT; assay: Metabolic stability of the compound in human liver microsomes S9 fraction assessed as UGT-mediated metabolism by measuring parent compound remaining at 5 uM measured after 60 mins in presence of UDPGA by UPLC-MS analysis; type: ADME, subcellular; details: read-out: Stabilty; in short: as §2
Trypanosoma cruzi [9] = assay: Antitrypanosomal activity against Trypanosoma cruzi strain Y bloodstream trypomastigotes infected in Swiss Webster mouse assessed as reduction in parasitemia at 25 mg/kg, po bid for 5 days treatment started at 6 days post-infection and measured at 8 days post-infection by light microscopic analysis; type: functional; details: 48 h, time 2 day
In short: (§3)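 Male Swiss Webster mice, 18–20 g, six per group; only mice with detectable parasitemia treated. Oral gavage for 5 consecutive days (6–10 dpi); test compound given b.i.d. in 10% Tween 80, benznidazole once daily, formulations freshly prepared. Parasitemia counted by light microscopy in 5 μL blood; mortality checked daily to 34 dpi.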

Trypanosoma cruzi [10] = assay: (§4) Antitrypanosomal activity against Trypanosoma cruzi strain Y bloodstream trypomastigotes infected in Swiss Webster mouse assessed as reduction in parasitemia at 0.25 to 2.5 mg/kg, po bid for 5 days treatment started at 6 days post-infection by light microscopic analysis; type: functional; details: dose 0.25-2.5 mg/kg, time 5 day; in short: as §3
Trypanosoma cruzi [11] = assay: as §4, with “at” for “at 0.25 to”, “post-infection in presence of 10 mg/kg, po Benznidazole” for “post-infection”; type: functional; details: 120 h, time 5 day; in short: as §3
[12] = Toxicity in Swiss webster mouse infected with Trypanosoma cruzi Y trypomastigotes assessed as animal survival at 0.25 mg/kg, po bid for 5 days treatment started at 6 days post-infection and measured at 34 days post-infection; type: organism-based; details: in vivo, 696 h, time 29 day
In short: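 Male Swiss Webster mice (18−20 g, 4−5 weeks) were infected i.p. with 10⁴ Y-strain bloodstream trypomastigotes from a donor mouse. Only mice with detectable parasitemia were treated, in groups of six. Oral gavage was given on days 6–10 post-infection, b.i.d. or q.d. as listed, in 10% Tween 80 vehicle, freshly prepared. Infected vehicle controls were included. Mortality was checked daily to 34 dpi as cumulative percentage.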

Trypanosoma cruzi [13] = assay: Antitrypanosomal activity against Trypanosoma cruzi Y bloodstream trypomastigotes assessed as inhibition of parasite growth incubated for 24 hrs by light microscopy; type: functional, organism-based
[14] = Cytotoxicity against Swiss Webster mouse 3D cardiomyocytes assessed as reduction in cell viability measured after 48 hrs by PrestoBlue assay; type: tissue-based, Cardiac Muscle Cell
In short: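 Mouse embryo heart cells as monolayer (2D) or 3D aggregates (25 × 10³ cells/well on 1% agarose). Uninfected cultures exposed 48 h to rising concentrations. Morphology checked by light microscopy; viability read by PrestoBlue; CC₅₀ determined.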

Trypanosoma cruzi [15] = assay: Antitrypanosomal activity against nifurtimox-sensitive Trypanosoma cruzi Tulahuen CL2 infected in Swiss mouse peritoneal macrophages assessed as inhibition of parasite growth measured after 7 days by spectrophotometric analysis; type: functional, organism-based; details: Tulahuen CL2, Peritoneal macrophage, 168 h
Trypanosoma cruzi [16] = assay: Antitrypanosomal activity against nifurtimox-sensitive Trypanosoma cruzi Tulahuen CL2 infected in Swiss mouse peritoneal macrophages assessed as inhibition of parasite growth measured after 7 days in presence of ABC transporter inhibitor, verapamil by spectrophotometric analysis; type: functional, organism-based; details: Tulahuen CL2, Peritoneal macrophage, 168 h
In short: (§5)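 Macrophage-hosted 7-day assay read with CPRG at 540 nm, with compound given together with an ABC transporter inhibitor: cyclosporine A 2 μM, probenecid 700 μM or verapamil 8 μM. IC50 from % reduction versus infected controls.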

Trypanosoma cruzi [17] = assay: Antitrypanosomal activity against nifurtimox-sensitive Trypanosoma cruzi Tulahuen CL2 infected in Swiss mouse peritoneal macrophages assessed as inhibition of parasite growth measured after 7 days in presence of ABC transporter inhibitor, cyclosporine A by spectrophotometric analysis; type: functional, organism-based; details: Tulahuen CL2, Peritoneal macrophage, 168 h; in short: as §5

For `Nc1ncnc2c1c(-c1ccc(Cl)cc1)nn2[C@@H]1O[C@H](CO)[C@@H](O)[C@H]1O`, the selectivity ratio [1] was greater than 197, the IC50 (Leishmania infantum) was greater than 64 µM and the remaining at 0.25 h, 5 µM (CYP450 [2]) was 103%. For the same compound, the remaining at 1 h, 5 µM (CYP450 [3]) was 108%, the remaining at 0.25 h, 5 µM (CYP450 [4]) was 102% and the remaining at 0.25 h, 5 µM (UGT [5]) was 103%. For the same compound, the remaining at 0.25 h, 5 µM (UGT [6]) was 100%, the remaining at 0.5 h, 5 µM (UGT [7]) was 106% and the remaining at 1 h, 5 µM (UGT [8]) was 104%. For the same compound, the inhibition in vivo at 25 mg/kg (Trypanosoma cruzi [9]) was 99%, the “inhibition (INH)” value (Trypanosoma cruzi [10]) was 43% and the inhibition in vivo at 2.5 mg/kg (Trypanosoma cruzi [11]) was 71%. For the same compound, the Activity [12] was “Toxic”, the IC50 (Trypanosoma cruzi [13]) was greater than 81 µM and the CC50 at 48 h [14] was 200 µM. It also gave an IC50 (Trypanosoma cruzi [15]) greater than 64 µM, an IC50 (Trypanosoma cruzi [16]) greater than 64 µM and an IC50 (Trypanosoma cruzi [17]) greater than 64 µM.

— ChEMBL document CHEMBL4811241, “Revisiting Pyrazolo[3,4-d]pyrimidine Nucleosides as Anti-Trypanosoma cruzi and Antileishmanial Agents” (J Med Chem, 2021)
